ChEMBL document CHEMBL1138477, “8-(4-Methoxyphenyl)pyrazolo[1,5-a]-1,3,5-triazines: selective and centrally active corticotropin-releasing factor receptor-1 (CRF1) antagonists” (J Med Chem, 2009)
Calls of active or inactive are those of the source. The calls are words filed in the database; no cut-off is given here.

What was measured:
[1] = molecular target: T1, Alpha-2B adrenergic receptor (Homo sapiens, UniProt P18089); assay: Binding affinity to adrenergic alpha2b receptor
T1 sequence (P18089 whole entry): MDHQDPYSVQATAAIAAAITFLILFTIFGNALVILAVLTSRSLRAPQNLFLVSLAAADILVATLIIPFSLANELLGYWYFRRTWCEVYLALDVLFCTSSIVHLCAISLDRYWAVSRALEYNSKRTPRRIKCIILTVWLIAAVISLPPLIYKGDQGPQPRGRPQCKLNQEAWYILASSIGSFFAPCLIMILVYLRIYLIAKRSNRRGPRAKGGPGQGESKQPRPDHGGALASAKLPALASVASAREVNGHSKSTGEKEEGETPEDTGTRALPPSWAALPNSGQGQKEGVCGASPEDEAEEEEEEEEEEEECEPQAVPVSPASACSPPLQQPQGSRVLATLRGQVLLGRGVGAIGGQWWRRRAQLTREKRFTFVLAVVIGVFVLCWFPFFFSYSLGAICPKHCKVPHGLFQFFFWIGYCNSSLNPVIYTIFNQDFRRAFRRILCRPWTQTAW

[2] = system: Canis familiaris; assay: Ex vivo displacement of [125I]Tyr0-ovine CRF from CRF1 receptor in dog at 5 mg/kg, po measured in plasma after 10 hrs; format: functional; settings: Canis lupus familiaris
How it was run: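 Beagle dogs given 5 mg/kg po (free base), in Labrafil or Tween-80/0.5% methylcellulose 1:99; plasma drawn 2 and 10 h postdose, diluted 10-fold in binding buffer, and tested for inhibition of 125I-Tyr0-ovine-CRF binding to rat receptors; mean ± SD, n = 3.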

[3] = molecular target: T2, Corticotropin-releasing factor receptor 2 (Homo sapiens, UniProt Q13324); assay: Binding affinity to human CRF2alpha receptor
T2 sequence (Q13324 whole entry): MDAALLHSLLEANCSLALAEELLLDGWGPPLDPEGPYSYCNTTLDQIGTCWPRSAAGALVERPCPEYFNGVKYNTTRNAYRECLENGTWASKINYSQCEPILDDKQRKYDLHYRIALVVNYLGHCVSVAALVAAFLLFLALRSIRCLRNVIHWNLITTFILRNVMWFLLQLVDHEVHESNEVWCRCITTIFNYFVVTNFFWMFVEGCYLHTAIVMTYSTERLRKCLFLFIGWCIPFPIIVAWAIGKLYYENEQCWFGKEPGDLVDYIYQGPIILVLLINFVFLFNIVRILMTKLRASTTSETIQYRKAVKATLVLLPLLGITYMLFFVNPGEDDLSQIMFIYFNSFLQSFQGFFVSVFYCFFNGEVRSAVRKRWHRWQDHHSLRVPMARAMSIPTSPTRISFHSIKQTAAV

[4] = molecular target: T3, Alpha-1B adrenergic receptor (Homo sapiens, UniProt P35368); assay: Binding affinity to adrenergic alpha-1b receptor
T3 sequence (P35368 whole entry): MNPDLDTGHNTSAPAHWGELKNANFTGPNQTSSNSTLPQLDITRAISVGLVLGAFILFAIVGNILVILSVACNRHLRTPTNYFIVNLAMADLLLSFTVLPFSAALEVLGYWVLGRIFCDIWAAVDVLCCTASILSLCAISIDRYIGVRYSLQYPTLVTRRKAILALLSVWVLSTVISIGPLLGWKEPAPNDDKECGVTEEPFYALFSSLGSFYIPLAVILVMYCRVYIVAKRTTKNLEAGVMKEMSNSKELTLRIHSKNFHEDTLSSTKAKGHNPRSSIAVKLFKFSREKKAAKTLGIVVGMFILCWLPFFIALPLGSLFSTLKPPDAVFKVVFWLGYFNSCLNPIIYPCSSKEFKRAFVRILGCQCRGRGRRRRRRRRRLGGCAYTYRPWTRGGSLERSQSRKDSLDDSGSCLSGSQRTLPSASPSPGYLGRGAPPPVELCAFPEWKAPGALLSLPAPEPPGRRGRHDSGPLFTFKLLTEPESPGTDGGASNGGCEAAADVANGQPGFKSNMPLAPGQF

[5] = Binding affinity to serotonin receptor
[6] = molecular target: T4, Corticotropin-releasing factor receptor 1 (Rattus norvegicus, UniProt P35353); assay: Antagonist activity at CRF1 receptor in rat brain homogenates assessed as inhibition of CRF-stimulted cAMP production; format: functional, tissue-based
T4 sequence (P35353 whole entry): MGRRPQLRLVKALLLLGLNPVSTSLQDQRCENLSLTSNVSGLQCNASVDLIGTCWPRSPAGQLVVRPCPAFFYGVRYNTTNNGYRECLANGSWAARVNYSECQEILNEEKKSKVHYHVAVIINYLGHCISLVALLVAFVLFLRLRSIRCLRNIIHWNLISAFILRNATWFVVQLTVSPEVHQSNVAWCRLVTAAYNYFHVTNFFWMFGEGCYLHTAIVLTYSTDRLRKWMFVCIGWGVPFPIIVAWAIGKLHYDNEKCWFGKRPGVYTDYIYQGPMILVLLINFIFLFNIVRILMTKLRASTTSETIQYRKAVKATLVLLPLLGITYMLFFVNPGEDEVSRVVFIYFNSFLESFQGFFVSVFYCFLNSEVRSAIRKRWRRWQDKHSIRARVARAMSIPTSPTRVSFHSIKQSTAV
How it was run: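 Rat cortical homogenate (0.8 mg original wet weight tissue) incubated 10 min at 37 °C in 100 mM Tris-HCl pH 7.4, 10 mM MgCl2, 0.4 mM EGTA, 0.1% BSA, 1 mM IBMX, creatine phosphate/phosphocreatine kinase, 100 nM ovine-CRF; started with 1 mM ATP/[32P]ATP; [32P]cAMP separated on Dowex and alumina columns, [3H]cAMP recovery marker; n = 3.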

[7] = Binding affinity to L-type calcium channel
[8] = molecular target: T5, Corticotropin-releasing factor receptor 1 (Homo sapiens, UniProt P34998); assay: Binding affinity to CRF1 receptor in human IMR32 cells; format: cell-based, IMR-32
T5 sequence (P34998 whole entry): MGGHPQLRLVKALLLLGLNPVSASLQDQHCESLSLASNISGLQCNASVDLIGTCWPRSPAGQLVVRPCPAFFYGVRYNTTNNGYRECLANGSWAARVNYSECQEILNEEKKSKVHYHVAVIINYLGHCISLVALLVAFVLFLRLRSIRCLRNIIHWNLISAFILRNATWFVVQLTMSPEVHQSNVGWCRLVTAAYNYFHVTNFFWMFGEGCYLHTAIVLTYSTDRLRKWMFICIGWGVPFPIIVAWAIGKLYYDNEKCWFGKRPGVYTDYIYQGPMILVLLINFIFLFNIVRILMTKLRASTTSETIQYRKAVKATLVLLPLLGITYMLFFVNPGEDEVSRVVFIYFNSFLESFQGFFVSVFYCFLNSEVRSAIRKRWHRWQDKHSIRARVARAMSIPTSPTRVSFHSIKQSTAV

[9] = molecular target: T6, Corticotropin-releasing factor receptor 2 (Homo sapiens) (UniProt Q13324); assay: Antagonist activity at human cloned CRF2alpha receptor expressed in HEK293 cells; format: functional, cell-based
T6 sequence (whole entry): T2 sequence (Q13324 whole entry)

| IC50 [1] | IC50 [3] | IC50 [4] | IC50 [5] | IC50 [6] | IC50 [7] | IC50 [8] | Activity [9] | SMILES | inhibition in vivo at 5 mg/kg [2] |
| --- | --- | --- | --- | --- | --- | --- | --- | --- | --- |
| > 1000 nM | > 1000 nM | > 1000 nM | > 1000 nM | 66 nM | > 1000 nM | 4.7 nM | inactive | COCCN(CCOC)c1nc(C)nc2c(-c3ccc(OC)cc3C)c(C)nn12 | 37% |
| > 1000 nM | > 1000 nM | > 1000 nM | > 1000 nM | 38 nM | > 1000 nM | 15.2 nM | inactive | COCCN(CCOC)c1nc(C)nc2c(-c3cc(C)c(OC)cc3C)c(C)nn12 | 44% |
| > 1000 nM | > 1000 nM | > 1000 nM | > 1000 nM | 36 nM | > 1000 nM | 1.2 nM | inactive | CCC(CC)Nc1nc(C)nc2c(-c3cc(F)c(OC)cc3Cl)c(C)nn12 | 66% |
| > 1000 nM | > 1000 nM | > 1000 nM | > 1000 nM | 110 nM | > 1000 nM | 3.4 nM | inactive | CC[C@@H](C)Nc1nc(C)nc2c(-c3c(C)cc(OC)cc3OC)c(C)nn12 | 83% |
